From publication PMC3773219 (Biochemistry, 2013)

Experiments:
GST-Csk = GST-Csk (Homo sapiens, UniProt P41240); experiment: Enzyme coupled kinase assay, GST-Csk; format: biochemical; conditions: kcat/KM with GST-Csk relative to peptide 16
In short: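 GST-tagged wild-type human Csk was expressed in E. coli DH5α and purified on glutathione-Sepharose. The pyruvate kinase/lactate dehydrogenase coupled assay ran at room temperature in 100 mM Tris pH 7.4 with 5 mM MnCl2, 5 mM NaCl, 5 mM KCl, 10 mM DTT, 1 mM ATP, 1 mM PEP, 0.2 mM NADH and 0–2400 μM peptide. It was started with 1–3 μM GST-Csk and A340 followed continuously. Initial rates (<2 min) were fitted to Michaelis-Menten or V = kcat[E][S]/KM.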

MKK6 = molecular target: T1, MKK6 (Homo sapiens, UniProt P52564, S207E/T211E); experiment: Kinase assay by HPLC, MKK6; format: biochemical; conditions: peptide as MKK6 substrate
T1 sequence (P52564 1-334 S207E/T211E): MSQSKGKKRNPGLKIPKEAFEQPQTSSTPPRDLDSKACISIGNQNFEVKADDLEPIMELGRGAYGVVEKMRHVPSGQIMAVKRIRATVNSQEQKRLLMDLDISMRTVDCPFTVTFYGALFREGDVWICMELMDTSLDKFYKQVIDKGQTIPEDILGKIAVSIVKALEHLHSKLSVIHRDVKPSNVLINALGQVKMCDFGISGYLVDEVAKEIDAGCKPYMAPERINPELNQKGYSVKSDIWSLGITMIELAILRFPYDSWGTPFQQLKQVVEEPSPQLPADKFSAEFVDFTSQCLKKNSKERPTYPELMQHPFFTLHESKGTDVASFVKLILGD

Pim1 = Pim1 (Homo sapiens, UniProt P11309); experiment: Enzyme coupled kinase assay, Pim1; format: biochemical; conditions: for reduction of Pim1 activity: relative to consensus peptide 2 (kcat/KM)
In short: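 His6-tagged human Pim1 was expressed in E. coli and purified on Ni-NTA. It was treated with alkaline phosphatase, and phospho and non-phospho forms were separated on Q-Sepharose. The coupled PK/LDH assay ran at room temperature with 20 mM MgCl2, 100 mM Tris pH 7.4, 1 mM ATP, 1 mM PEP, 0.2 mM NADH and 0–2400 μM peptide or PTP-PEST catalytic domain (aa 5–300). It was started with 40–1200 nM Pim1, read at A340, and initial rates were fitted for kcat, KM and/or kcat/KM.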

protein kinases = conditions: cited from earlier work
native Csk = conditions: cited from earlier work

Chain of Pim1 (P11309 whole entry, the tested form may be a part): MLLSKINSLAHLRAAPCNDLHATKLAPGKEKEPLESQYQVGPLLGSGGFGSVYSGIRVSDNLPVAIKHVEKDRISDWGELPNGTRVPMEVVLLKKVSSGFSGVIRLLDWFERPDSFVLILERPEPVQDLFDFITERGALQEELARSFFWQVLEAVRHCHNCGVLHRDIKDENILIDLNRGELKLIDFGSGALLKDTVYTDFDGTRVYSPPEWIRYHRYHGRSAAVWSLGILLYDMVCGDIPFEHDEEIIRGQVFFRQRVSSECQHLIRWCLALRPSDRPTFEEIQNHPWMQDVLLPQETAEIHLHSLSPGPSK
Chain of GST-Csk (P41240 whole entry): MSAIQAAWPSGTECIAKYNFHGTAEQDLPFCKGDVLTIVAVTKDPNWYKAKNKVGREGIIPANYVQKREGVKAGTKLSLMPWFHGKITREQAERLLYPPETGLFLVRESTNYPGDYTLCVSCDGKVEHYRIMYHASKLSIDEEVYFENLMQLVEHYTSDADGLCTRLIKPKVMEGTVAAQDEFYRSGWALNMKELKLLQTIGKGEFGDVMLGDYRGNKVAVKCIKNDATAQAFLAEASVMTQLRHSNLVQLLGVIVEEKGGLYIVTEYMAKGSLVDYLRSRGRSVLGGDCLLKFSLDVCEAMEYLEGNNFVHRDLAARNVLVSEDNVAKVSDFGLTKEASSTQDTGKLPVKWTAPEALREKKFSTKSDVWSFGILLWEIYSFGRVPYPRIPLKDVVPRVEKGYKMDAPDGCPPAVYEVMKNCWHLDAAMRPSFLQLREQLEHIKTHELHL

Ac-DDEPIYAELADIT-NH2 [Peptide 23]
more active than the previous consensus peptide (16) (GST-Csk): 11 fold

Ac-RRRYEILPTWNVY-NH2 [Peptide 13]
Km (MKK6): > 500 µM

AYAHPTGMYY [Peptide 5]
effect of substitution on Pim1 activity (Pim1; relative to consensus peptide 2): abolished the Pim1 activity

Nc1ncnc2c1ncn2[C@@H]1O[C@H](COP(=O)(O)OP(=O)(O)OP(O)(O)=S)[C@@H](O)[C@H]1O [[γ-S]ATP, adenosine 5′-O-(3-thio)triphosphate]
decrease of catalytic activity of kinases on substitution of [γ-S]ATP for ATP (protein kinases): 15–30 fold

Lck: Csk protein substrate
kcat/KM of Csk protein substrates (native Csk; protein substrates of Csk): 200000 M⁻¹ s⁻¹

RYRHPTPMYY [Peptide 7]
reduction of Pim1 activity (Pim1): 62 fold

Ac-KKKKEEIYFFF-NH2 [Peptide 16, reference compound]
kcat/KM (native Csk; native Csk, previously reported): 6050 M⁻¹ s⁻¹

RYRDPTGMYY [Peptide 6]
reduction of Pim1 activity (Pim1): 620 fold

B1: PTP-PEST: non-receptor protein tyrosine phosphatase; recombinant catalytic domain of human PTP-PEST (amino acids 5–300) (protein, UniProt Q05209 5-300, looked up, fragment)
chain: EILRKFIQRVQAMKSPDHNGEDNFARDFMRLRRLSTKYRTEKIYPTATGEKEENVKKNRYKDILPFDHSRVKLTLKTPSQDSDYINANFIKGVYGPKAYVATQGPLANTVIDFWRMIWEYNVVIIVMACREFEMGRKKCERYWPLYGEDPITFAPFKISCEDEQARTDYFIRTLLLEFQNESRRLYQFHYVNWPDHDVPSSFDSILDMISLMRKYQEHEDVPICIHCSAGCGRTGAICAIDYTWNLLKAGKIPEEFNVFNLIQEMRTQRHSAVQTKEQYELVHRAIAQLFEKQLQL
modifications: catalytic domain GST tag
kcat/KM (Pim1; recombinant PTP-PEST protein as Pim1 substrate, enzyme-coupled assay): 34000 M⁻¹ s⁻¹
